Reference: ChEMBL document CHEMBL1150361, “Inhibitors of tubulin polymerization: synthesis and biological evaluation of hybrids of vindoline, anhydrovinblastine and vinorelbine with thiocolchicine, podophyllotoxin and baccatin III” (2008)
Activity calls are given as the source filed them. The calls are words filed in the database; no cut-off is given here.

Legend:
[1] = system: A549; assay: Cytotoxicity against human A549 cells after 24 hrs by MTS assay; format: functional, cell-based
How it was run: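 A549 cells seeded at 10³ cells/well, allowed to attach 24 h, then exposed to drug prepared in medium at 1, 10 or 100 µM for 24 h. MTS/PES reagent added, 1 h at 37 °C, absorbance read at 490 nm. Quintuplicate wells; viability expressed as percentage of control.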

[2] = target: Tubulin (Sus scrofa) (UniProt P02554+P02550); assay: Inhibition of pig brain tubulin polymerization at 10 uM
How it was run: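 Tubulin purified from porcine brain by three warm-cold cycles plus anion-exchange to remove MAPs. Tubulin at 2.7 mg/ml was preincubated with drug (final 10 µM, 0.2% DMSO) in GTP-free K-Pipes pH 6.9 buffer with 10% glycerol, 15 min at 37 °C. Then 1 mM GTP was added and the mix held 30 min at 37 °C. Polymer and soluble fractions were separated at 30,000g and run on SDS-PAGE with Coomassie staining; densitometry; unpaired t-test.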

[3] = system: A549; assay: Cell cycle arrest in human A549 cells assessed as accumulation at G2/M phase at 10 uM at 24 hrs; format: functional
How it was run: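 A549 human lung carcinoma cells were grown in E-MEM with 10% FBS, 2 mM L-glutamine, penicillin and non-essential amino acids at 37 °C, 5% CO2. Cells were seeded at 10⁵–2·10⁵ per well, attached 24 h, then drug-treated (DMSO vehicle control) for 24 h at 37 °C. They were harvested by trypsin, stained for DNA with the CycleTEST PLUS kit, and analysed by flow cytometry for G2/M fraction.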

[4] = system: A549; assay: Cytotoxicity against human A549 cells at 10 uM after 24 hrs […]; format: functional, cell-based

Tubulin (Sus scrofa), sequence (P02550 whole entry, looked up): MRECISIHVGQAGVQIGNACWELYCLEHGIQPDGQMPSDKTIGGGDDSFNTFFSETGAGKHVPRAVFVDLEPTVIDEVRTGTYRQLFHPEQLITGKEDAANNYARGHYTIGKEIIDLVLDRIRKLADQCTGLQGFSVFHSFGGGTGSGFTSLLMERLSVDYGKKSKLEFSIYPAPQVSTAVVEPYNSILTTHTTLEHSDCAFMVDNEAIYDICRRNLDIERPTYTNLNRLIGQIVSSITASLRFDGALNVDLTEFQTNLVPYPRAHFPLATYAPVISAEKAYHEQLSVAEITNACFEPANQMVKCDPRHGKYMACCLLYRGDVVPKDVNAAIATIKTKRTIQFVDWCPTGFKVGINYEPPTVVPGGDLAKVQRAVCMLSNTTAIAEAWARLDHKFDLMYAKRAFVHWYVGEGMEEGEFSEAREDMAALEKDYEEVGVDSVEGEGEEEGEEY
Tubulin (Sus scrofa), sequence (P02554 whole entry, looked up): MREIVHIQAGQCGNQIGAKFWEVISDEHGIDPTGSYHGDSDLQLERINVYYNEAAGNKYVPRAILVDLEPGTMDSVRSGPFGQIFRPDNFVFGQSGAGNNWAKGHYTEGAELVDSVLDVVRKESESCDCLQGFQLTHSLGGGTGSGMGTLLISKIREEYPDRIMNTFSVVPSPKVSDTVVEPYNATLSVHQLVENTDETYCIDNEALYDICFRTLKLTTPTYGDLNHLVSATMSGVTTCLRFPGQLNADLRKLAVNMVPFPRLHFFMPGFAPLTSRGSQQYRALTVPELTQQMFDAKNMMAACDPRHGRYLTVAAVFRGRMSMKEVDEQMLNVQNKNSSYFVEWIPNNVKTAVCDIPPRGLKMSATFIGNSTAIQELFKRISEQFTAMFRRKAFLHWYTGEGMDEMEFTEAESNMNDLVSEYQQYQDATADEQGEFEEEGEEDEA

SMILES | Activity [1] | Activity [2] | Activity [3] | Activity [4]
CC[C@]12C=CCN3CC[C@@]4(c5ccc(OC)cc5N(C)[C@H]4[C@@](O)(C(=O)OC)[C@@H]1OC(=O)CCCCCCCCC(=O)O[C@H]1c4cc5c(cc4[C@@H](c4cc(OC)c(OC)c(OC)c4)[C@H]4C(=O)OC[C@@H]41)OCO5)[C@@H]32 | Active |  |  | 
CC[C@]12C=CCN3CC[C@@]4(c5ccc(OC)cc5N(C)[C@H]4[C@@](O)(C(=O)OC)[C@@H]1OC(=O)CCC(=O)N[C@H]1CCc4cc(OC)c(OC)c(OC)c4-c4ccc(SC)c(=O)cc41)[C@@H]32 | Active | Active | 74% | 
CC[C@]12C=CCN3CC[C@@]4(c5ccc(OC)cc5N(C)[C@H]4[C@@](O)(C(=O)OC)[C@@H]1OC(=O)CCC(=O)O[C@H]1c4cc5c(cc4[C@@H](c4cc(OC)c(OC)c(OC)c4)[C@H]4C(=O)OC[C@@H]41)OCO5)[C@@H]32 | Active |  |  | 
CC[C@]12C=CCN3CC[C@@]4(c5ccc(OC)cc5N(C)[C@H]4[C@@](O)(C(=O)OC)[C@@H]1OC(=O)CCCCCCCCC(=O)N[C@H]1CCc4cc(OC)c(OC)c(OC)c4-c4ccc(SC)c(=O)cc41)[C@@H]32 | Active |  |  | 
CCC1=C[C@H]2CN(C1)Cc1c([nH]c3ccccc13)[C@@](C(=O)OC)(c1cc3c(cc1OC)N(C)[C@H]1[C@@](O)(C(=O)OC)[C@H](OC(=O)CCC(=O)N[C@H]4CCc5cc(OC)c(OC)c(OC)c5-c5ccc(SC)c(=O)cc54)[C@]4(CC)C=CCN5CC[C@]31[C@@H]54)C2 | Active |  |  | 
CC[C@]12C=CCN3CC[C@@]4(c5ccc(OC)cc5N(C)[C@H]4[C@@](O)(C(=O)OC)[C@@H]1OC(=O)CCC(=O)OC1C[C@@]4(O)[C@@H](OC(=O)c5ccccc5)[C@@H]5[C@]6(OC(C)=O)CO[C@@H]6C[C@H](O[Si](CC)(CC)CC)[C@@]5(C)C(=O)[C@H](OC(C)=O)C(=C1C)C4(C)C)[C@@H]32 (some centres not stated) | Active |  |  | 
CCC1=C[C@H]2CN(C1)Cc1c([nH]c3ccccc13)[C@@](C(=O)OC)(c1cc3c(cc1OC)N(C)[C@H]1[C@@](O)(C(=O)OC)[C@H](OC(=O)CCC(=O)O[C@H]4c5cc6c(cc5[C@@H](c5cc(OC)c(OC)c(OC)c5)[C@H]5C(=O)OC[C@@H]54)OCO6)[C@]4(CC)C=CCN5CC[C@]31[C@@H]54)C2 | Active |  |  | Active
CC[C@]12C=CCN3CC[C@@]4(c5ccc(OC)cc5N(C)[C@H]4[C@@](O)(C(=O)OC)[C@@H]1OC(=O)CCCCCCCCC(=O)OC1C[C@@]4(O)[C@@H](OC(=O)c5ccccc5)[C@@H]5[C@]6(OC(C)=O)CO[C@@H]6C[C@H](O[Si](CC)(CC)CC)[C@@]5(C)C(=O)[C@H](OC(C)=O)C(=C1C)C4(C)C)[C@@H]32 (some centres not stated) | Active | Active |  | 
